Measured values published in paper PMC9305408 (Chemmedchem, 2022).
In brackets after ≈: the same amount, converted by molar mass.

Legend:
Format in all cases: cell-based
[1] = system: Escherichia coli ATCC 25922; test: MIC, broth microdilution; details: ATCC25922, 24 h, read-out: minimum inhibitory concentration (MIC)
How it was run: (§1)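 Run by broth microdilution in Mueller-Hinton broth. A 10 mg/mL test sample was added to the first well and serially diluted 1:2 across 12 wells. Bacteria were added to about 10⁶ CFU/mL final, and plates were incubated at 37 °C for 24 h. Resazurin was then added for 2 h at 37 °C, and reduction from blue to pink scored growth. MIC was determined in triplicate.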

[2] = system: Pseudomonas aeruginosa ATCC 27853; test: MIC, broth microdilution; details: ATCC27853, 24 h, read-out: minimum inhibitory concentration (MIC)
How it was run: as §1

[3] = system: Staphylococcus aureus ATCC 29213; test: MIC, broth microdilution; details: ATCC29213, 24 h, read-out: minimum inhibitory concentration (MIC)
How it was run: as §1

Aspergillus niger [4] = test: MIC, broth microdilution; details: 48 h, read-out: minimum inhibitory concentration (MIC)
How it was run: (§2)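 Twofold serial dilutions of test compound in Mueller-Hinton broth were run across 12 wells, starting from 10 mg/mL in the first well. Fungal suspension was added at about 10⁶ CFU/mL final, then plates were incubated at 28 °C for 48 h. Resazurin was added for 2 h at 37 °C, with blue-to-pink reduction scored as growth. MIC was determined in triplicate.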

[5] = system: Bacillus subtilis ATCC 3366; test: MIC, broth microdilution; details: ATCC3366, 24 h, read-out: minimum inhibitory concentration (MIC)
How it was run: as §1

Candida albicans [6] = test: MIC, broth microdilution; details: 48 h, read-out: minimum inhibitory concentration (MIC)
How it was run: as §2

Candida albicans [7] = test: Agar disc diffusion; details: 6 mm discs, 6 μl of 10 mg/mL
Aspergillus niger [8] = test: Agar disc diffusion; details: 6 mm discs, 6 μl of 10 mg/mL
[9] = system: Bacillus subtilis ATCC 3366; test: Agar disc diffusion; details: ATCC3366, read-out: diameter of the inhibition zone
How it was run: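 Agar plates (30 ml medium) were each spread with 100 μl fresh culture of one organism. Sterile 6 mm paper discs were loaded with 6 μl of 10 mg/mL test sample. Plates were sealed against evaporation and incubated at 37 °C for 24 h. Inhibition zone diameter was measured in mm, averaged over three independent determinations.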

MIC [1] | MIC [2] | MIC [3] | MIC (Aspergillus niger [4]) | MIC [5] | MIC (Candida albicans [6]) | Structure (SMILES) | diameter of the inhibition zone (Candida albicans [7]) | diameter of the inhibition zone (Aspergillus niger [8]) | zone of inhibition at 10000 µg/mL [9]
620 µg/mL (≈ 1580 µM) | 2500 µg/mL (≈ 6390 µM) | 2500 µg/mL (≈ 6390 µM) |  | 2500 µg/mL (≈ 6390 µM) | 10000 µg/mL (≈ 25600 µM) | C#CCn1c(=O)cc(C(=O)N[C@@H](C)C(=O)OC)c2cc(Br)ccc21 [Compound 2 b, Methyl (S)‐6‐bromo‐2‐[2‐oxo‐1‐(prop‐2‐yn‐1‐yl)‐1,2‐dihydroquinoline‐4‐carboxamido]propanoate] |  |  | 
78 µg/mL (≈ 183 µM) | 2500 µg/mL (≈ 5880 µM) | 1250 µg/mL (≈ 2940 µM) |  | 310 µg/mL (≈ 729 µM) |  | CCCCCn1cc(Cn2c(=O)cc(C(=O)N[C@@H](C)C(=O)OC)c3ccccc32)nn1 [Compound 3a1, Methyl (S)‐2‐{2‐oxo‐1‐[(1‐pentyl‐1H‐1,2,3‐triazol‐4‐yl)methyl]‐1,2‐dihydroquinoline‐4‐carboxamido}propanoate] | did not show any antifungal activity | did not show any antifungal activity | 
39 µg/mL (≈ 84.9 µM) | 1250 µg/mL (≈ 2720 µM) | 1250 µg/mL (≈ 2720 µM) |  | 2500 µg/mL (≈ 5440 µM) | 10000 µg/mL (≈ 21800 µM) | COC(=O)[C@H](C)NC(=O)c1cc(=O)n(Cc2cn(Cc3ccccc3C)nn2)c2ccccc12 [Compound 3a3, Methyl (S)‐2‐{2‐oxo‐1‐[(1‐(2‐methylbenzyl)‐1H‐1,2,3‐triazol‐4‐yl)methyl]‐1,2‐dihydroquinoline‐4‐carboxamido}propanoate] |  |  | 
19.5 µg/mL (≈ 35.7 µM) | 78 µg/mL (≈ 143 µM) | 39 µg/mL (≈ 71.4 µM) | 10000 µg/mL (≈ 18300 µM) | 310 µg/mL (≈ 567 µM) | 5000 µg/mL (≈ 9150 µM) | COC(=O)C(NC(=O)c1ccccc1)n1cc(Cn2c(=O)cc(C(=O)N[C@@H](C)C(=O)OC)c3ccccc32)nn1 (stereo partly drawn) [Compound 3a5, Methyl (S)‐2‐{2‐oxo‐1‐[(1‐(1‐benzamido‐2‐methoxy‐2‐oxoethyl)‐1H‐1,2,3‐triazol‐4‐yl)methyl]‐1,2‐dihydroquinoline‐4‐carboxamido}propanoate] |  |  | 

Second part, the molecule before the results:

Structure (SMILES) | MIC [1] | MIC [2] | MIC [3] | MIC (Aspergillus niger [4]) | MIC [5] | MIC (Candida albicans [6]) | diameter of the inhibition zone (Candida albicans [7]) | diameter of the inhibition zone (Aspergillus niger [8]) | zone of inhibition at 10000 µg/mL [9]
C#CCn1c(=O)cc(C(=O)N[C@@H](C)C(=O)OC)c2ccccc21 [Compound 2 a, Methyl (S)‐2‐[2‐oxo‐1‐(prop‐2‐yn‐1‐yl)‐1,2‐dihydroquinoline‐4‐carbox amido]propanoate] | 620 µg/mL (≈ 1990 µM) | 620 µg/mL (≈ 1990 µM) | 2500 µg/mL (≈ 8000 µM) | 10000 µg/mL (≈ 32000 µM) | 5000 µg/mL (≈ 16000 µM) |  |  |  | 
COC(=O)[C@H](C)NC(=O)c1cc(=O)n(Cc2cn(Cc3ccccc3)nn2)c2ccccc12 [Compound 3a2, Methyl (S)‐2‐{2‐oxo‐1‐[(1‐benzyl‐1H‐1,2,3‐triazol‐4‐yl)methyl]‐1,2‐dihydroquinoline‐4‐carboxamido}propanoate] | 310 µg/mL (≈ 696 µM) | 2500 µg/mL (≈ 5610 µM) | 2500 µg/mL (≈ 5610 µM) |  | 2500 µg/mL (≈ 5610 µM) | 10000 µg/mL (≈ 22400 µM) |  |  | 
COC(=O)[C@H](C)NC(=O)c1cc(=O)n(Cc2cn(Cc3ccccc3Br)nn2)c2ccccc12 [Compound 3a4, Methyl (S)‐2‐{2‐oxo‐1‐[(1‐(2‐bromobenzyl)‐1H‐1,2,3‐triazol‐4‐yl)methyl]‐1,2‐dihydroquinoline‐4‐carboxamido}propanoate] | 2500 µg/mL (≈ 4770 µM) | 2500 µg/mL (≈ 4770 µM) | 310 µg/mL (≈ 591 µM) |  | 78 µg/mL (≈ 149 µM) |  | did not show any antifungal activity | did not show any antifungal activity | 18 mm
COC(=O)[C@H](C)NC(=O)c1cc(=O)n(Cc2cn(Cc3ccccc3C)nn2)c2ccc(Br)cc12 [Compound 3b3, Methyl (S)‐6‐bromo‐2‐{2‐oxo‐1‐[(1‐(2‐methylbenzyl)‐1H‐1,2,3‐triazol‐4‐yl)methyl]‐1,2‐dihydroquinoline‐4‐carboxamido}propanoate] | 620 µg/mL (≈ 1150 µM) | 620 µg/mL (≈ 1150 µM) | 2500 µg/mL (≈ 4640 µM) |  | 310 µg/mL (≈ 576 µM) |  | did not show any antifungal activity | did not show any antifungal activity | 
COC(=O)[C@H](C)NC(=O)c1cc(=O)n(Cc2cn(Cc3ccccc3Br)nn2)c2ccc(Br)cc12 [Compound 3b4, Methyl (S)‐6‐bromo‐2‐{2‐oxo‐1‐[(1‐(2‐bromobenzyl)‐1H‐1,2,3‐triazol‐4‐yl)methyl]‐1,2‐dihydroquinoline‐4‐carboxamido}propanoate] | 310 µg/mL (≈ 514 µM) | 1250 µg/mL (≈ 2070 µM) | 2500 µg/mL (≈ 4140 µM) |  | 9.75 µg/mL (≈ 16.2 µM) |  | did not show any antifungal activity | did not show any antifungal activity | 
